Measured values as given in ChEMBL document CHEMBL3259584, “Antiproliferative novel isoxazoles: modeling, virtual screening, synthesis, and bioactivity evaluation” (Eur J Med Chem, 2014).

Columns and labels:
[1] = Antiproliferative activity against MBEC after 5 days by coulter counter analysis; design: species or system Mus musculus
In short: (§1)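 Mouse brain endothelial cells (MBEC), HeLa and MCF-7 were maintained in DMEM with 10 mM Hepes and 10% FBS. Cells were seeded at 10,000 cells per cm2. After 16 h the medium was replaced with fresh medium containing 5-fold serial dilutions of compound. On day 5 cells were trypsinized and counted electronically. IC50 was taken as the concentration halving cell number relative to untreated control counts.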

MCF7 = assay: Antiproliferative activity against human MCF7 cells after 5 days by coulter counter analysis; assay type: functional, cell-based; conditions: MCF7, 120 h; in short: as §1
HeLa = assay: Antiproliferative activity against human HeLa cells after 5 days by coulter counter analysis; assay type: functional, cell-based; conditions: 120 h; in short: as §1
[2] = Antiproliferative activity against human HMEC1 cells after 5 days by coulter counter analysis; assay type: cell-based; conditions: HMEC-1, 120 h
In short: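 HMEC-1 human microvascular endothelial cells were grown in EGM-2 MV endothelial medium and plated at 10,000 cells per cm2. After 16 h they received fresh medium with 5-fold dilutions of compound. On day 5 cells were trypsinized and counted with a Coulter counter. IC50 was the concentration reducing cell count by 50% relative to control cultures.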

| SMILES | IC50 [1] | IC50 (MCF7) | IC50 (HeLa) | IC50 [2] |
| --- | --- | --- | --- | --- |
| COc1ccc(-c2cc(-c3ccc(OC)cc3)on2)cc1 | > 100 µM | > 100 µM | > 100 µM | > 100 µM |
| COc1ccc(-c2noc(-c3ccc(OC)cc3)c2C)cc1 | > 100 µM | > 100 µM | > 100 µM | > 100 µM |
| CCc1c(-c2ccc(OC)cc2)noc1-c1ccc(OC)cc1 | > 100 µM | > 100 µM | > 100 µM | > 100 µM |
| COc1ccc(-c2cc(-c3ccc([N+](=O)[O-])cc3)on2)cc1 | > 100 µM | > 100 µM | > 100 µM | > 100 µM |
| Oc1ccc(-c2cc(-c3ccc(O)cc3)on2)cc1 | 2.5 µM | 5.2 µM | 6 µM | 6.3 µM |
| Cc1c(-c2ccc(O)cc2)noc1-c1ccc(O)cc1 | 19 µM | 48 µM | 15 µM | 47 µM |
| CCc1c(-c2ccc(O)cc2)noc1-c1ccc(O)cc1 | 13 µM | 9.8 µM | 16 µM | 9.7 µM |
| O=[N+]([O-])c1ccc(-c2cc(-c3ccc(O)cc3)no2)cc1 | 42 µM | 53 µM | 57 µM | 27 µM |
| COc1ccc(-c2noc3c2CCc2cc(OC)ccc2-3)cc1 | > 100 µM | > 100 µM | > 100 µM | > 100 µM |
| COc1ccc(-c2noc3c2CCc2cc(OC)c(OC)cc2-3)cc1 | > 100 µM | > 100 µM | > 100 µM | > 100 µM |
| COc1ccc2c(c1)CCc1c(-c3ccc(OC)c(OC)c3)noc1-2 | > 100 µM | > 100 µM | > 100 µM | > 100 µM |
| COc1ccc(-c2noc3c2CCc2cc(OC)c(OC)cc2-3)cc1OC | 1.1 µM | 0.36 µM | 0.59 µM | 0.56 µM |
| Oc1ccc(-c2noc3c2CCc2cc(O)c(O)cc2-3)cc1 | 6.8 µM | 2.1 µM | 10 µM | 7.4 µM |
| Oc1ccc(-c2noc3c2CCc2cc(O)c(O)cc2-3)cc1O | 10 µM | 2.1 µM | 9.1 µM | 4.2 µM |
| COc1ccc2c(c1)CCc1c(-c3ccc(SC(F)(F)F)cc3)noc1-2 | > 100 µM | > 100 µM | > 100 µM | > 100 µM |
| Oc1ccc2c(c1)CCc1c(-c3ccc(SC(F)(F)F)cc3)noc1-2 | 67 µM | 81 µM | 55 µM | 65 µM |
| COc1ccc2c(c1)CCc1c(-c3ccc(F)cc3)noc1-2 | > 100 µM | > 100 µM | 34 µM | > 100 µM |
| Oc1ccc(-c2noc3c2CCc2cc(O)ccc2-3)cc1 | 4.6 µM | 3.1 µM | 3.3 µM | 6.7 µM |
| Oc1ccc2c(c1)CCc1c(-c3ccc(O)c(O)c3)noc1-2 | 0.96 µM | 0.72 µM | 0.97 µM | 0.42 µM |
| Oc1ccc2c(c1)CCc1c(-c3ccc(F)cc3)noc1-2 | 38 µM | > 100 µM | > 100 µM | 46 µM |
